Measurements published in ChEMBL document CHEMBL3877264, “Quinolidene-rhodanine conjugates: Facile synthesis and biological evaluation” (Eur J Med Chem, 2017).
Values after ≈ are worked out from the molar mass of the structure shown.

Assays:
[1] = Antifungal activity against Fusarium oxysporum NCIM 1332 by standard agar method; assay type: functional
Method in brief: (§1)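 MICs determined by standard agar method; DMSO as solvent control.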

Bacillus subtilis [2] = experiment: Growth inhibition of Bacillus subtilis NCIM 2079 at 3 ug/ml measured after 12 hrs relative to control; assay type: functional; details: NCIM 2079, 12 h, read-out: GI
Method in brief: (§2)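 Bacteria grown in LB at 37 °C and 180 rpm to OD 1. Compounds added to wells, then 0.1% inoculum of 1 OD culture (620 nm). Growth read as OD at 620 nm after 8 h for gram-negative and after 12 h for gram-positive strains.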

Escherichia coli [3] = experiment: Growth inhibition of Escherichia coli NCIM 2688 at 10 ug/ml measured after 8 hrs relative to control; assay type: functional; details: NCIM 2688, 8 h, read-out: GI; method in brief: as §2
Escherichia coli [4] = experiment: Growth inhibition of Escherichia coli NCIM 2688 at 3 ug/ml measured after 8 hrs relative to control; assay type: functional; details: NCIM 2688, 8 h, read-out: GI; method in brief: as §2
Pseudomonas fluorescens [5] = experiment: Growth inhibition of Pseudomonas fluorescens NCIM 2036 at 10 ug/ml measured after 8 hrs relative to control; assay type: functional; details: NCIM 2036, 8 h, read-out: GI; method in brief: as §2
Pseudomonas fluorescens [6] = experiment: Growth inhibition of Pseudomonas fluorescens NCIM 2036 at 3 ug/ml measured after 8 hrs relative to control; assay type: functional; details: NCIM 2036, 8 h, read-out: GI; method in brief: as §2
Staphylococcus aureus = experiment: Antibacterial activity against of Staphylococcus aureus NCIM 2010 measured after 12 hrs; assay type: functional; details: NCIM 2010, 12 h; method in brief: as §2
Bacillus subtilis [7] = experiment: Antibacterial activity against Bacillus subtilis NCIM 2079 measured after 12 hrs; assay type: functional; details: NCIM 2079, 12 h; method in brief: as §2
[8] = test system: Mycobacterium tuberculosis; experiment: Growth inhibition of Mycobacterium tuberculosis H37Ra ATCC 25177 at active stage at 100 ug/ml measured after 8 days by XTT dye based two fold dilution method relative to control; assay type: functional; details: H37Ra ATCC 25177, 192 h, read-out: GI
Method in brief: (§3)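 MTB H37Ra was grown in Dubos medium, then exposed in Mycobacterium pheli minimal medium (pH 6.6) to compounds dissolved in DMSO. The assay ended on day 8 (active) or day 12 (dormant). Viable cells were measured by XTT reduction menadione assay at 470 nm, blank-corrected, relative to vehicle control. Triplicates were expressed as mean ± SD. MIC came from dose-response curves.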

[9] = test system: Mycobacterium tuberculosis; experiment: Growth inhibition of Mycobacterium tuberculosis H37Ra ATCC 25177 at active stage at 3.13 ug/ml measured after 8 days by XTT dye based two fold dilution method relative to control; assay type: functional; details: H37Ra ATCC 25177, 192 h, read-out: GI; method in brief: as §3
[10] = test system: Mycobacterium tuberculosis; experiment: Growth inhibition of Mycobacterium tuberculosis H37Ra ATCC 25177 at dormant stage at 50 ug/ml measured after 12 days by XTT dye based two fold dilution method relative to control; assay type: functional; details: H37Ra ATCC 25177, 288 h, read-out: GI; method in brief: as §3
[11] = test system: Mycobacterium tuberculosis; experiment: Growth inhibition of Mycobacterium bovis BCG ATCC 35743 at dormant stage at 30 ug/ml measured after 12 days by nitrate reductase dye based two fold dilution method relative to control; assay type: functional; details: BCG str. ATCC 35743, 288 h, read-out: GI
Method in brief: (§4)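 M. bovis BCG was grown in Dubos medium and assayed in Mycobacterium pheli minimal medium (pH 6.6), with compounds from DMSO stocks. Incubation lasted 8 days for active and 12 days for dormant cultures. Viability was read by nitrate reductase at 540 nm against cell-free blanks, with vehicle set as 100% growth. Primary screen was at 30, 10 and 3 µg/ml, in triplicate, mean ± SD. MIC was taken from dose-response curves.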

[12] = test system: Mycobacterium tuberculosis; experiment: Growth inhibition of Mycobacterium bovis BCG ATCC 35743 at dormant stage at 10 ug/ml measured after 12 days by nitrate reductase dye based two fold dilution method relative to control; assay type: functional; details: BCG str. ATCC 35743, 288 h, read-out: GI; method in brief: as §4
[13] = test system: Mycobacterium tuberculosis; experiment: Growth inhibition of Mycobacterium tuberculosis H37Ra ATCC 25177 at dormant stage measured after 12 days by XTT dye based two fold dilution method; assay type: functional; details: H37Ra ATCC 25177, 288 h; method in brief: as §3
[14] = test system: Mycobacterium tuberculosis; experiment: Growth inhibition of Mycobacterium tuberculosis H37Ra ATCC 25177 at active stage measured after 8 days by XTT dye based two fold dilution method; assay type: functional; details: H37Ra ATCC 25177, 192 h; method in brief: as §3
[15] = Antifungal activity against Cryptococcus neoformans NCIM 576 by standard agar method; assay type: functional; method in brief: as §1
[16] = Cytotoxicity against human THP1 cells assessed as growth inhibition at 100 ug/ml measured after 48 hrs by MTT assay relative to control; assay type: toxicity, cell-based, THP-1; details: read-out: GI
Method in brief: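 MTT assay with 48 h compound exposure. THP-1 macrophages made by 24 h PMA treatment. Each concentration tested in triplicate in one experiment. % cytotoxicity = (control−test)/(control−blank)×100, with control = cells + DMSO and blank = medium without cells. IC50 from % survival versus concentration plots.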

[17] = Cytotoxicity against human PANC1 cells measured after 48 hrs by MTT assay; assay type: toxicity, cell-based, PANC-1
[18] = Selectivity index, ratio of GI50 for human THP1 cells to MIC for Mycobacterium tuberculosis H37Ra ATCC 25177 at dormant stage; assay type: toxicity, cell-based, THP-1; details: read-out: Selectivity Index
Method in brief: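 SI is the cell-line GI50 divided by the dormant-stage mycobacterial MIC. […] THP-1 macrophages were PMA-differentiated for 24 h.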

[19] = test system: Mycobacterium tuberculosis; experiment: Growth inhibition of Mycobacterium bovis BCG ATCC 35743 at dormant stage at 100 ug/ml measured after 12 days by nitrate reductase dye based two fold dilution method relative to control; assay type: functional; details: BCG str. ATCC 35743, 288 h, read-out: GI; method in brief: as §4
[20] = test system: Mycobacterium tuberculosis; experiment: Growth inhibition of Mycobacterium bovis BCG ATCC 35743 at dormant stage at 25 ug/ml measured after 12 days by nitrate reductase dye based two fold dilution method relative to control; assay type: functional; details: BCG str. ATCC 35743, 288 h, read-out: GI; method in brief: as §4
[21] = test system: Mycobacterium tuberculosis; experiment: Growth inhibition of Mycobacterium bovis BCG ATCC 35743 at dormant stage at 3.13 ug/ml measured after 12 days by nitrate reductase dye based two fold dilution method relative to control; assay type: functional; details: BCG str. ATCC 35743, 288 h, read-out: GI; method in brief: as §4
[22] = test system: Mycobacterium tuberculosis; experiment: Growth inhibition of Mycobacterium bovis BCG ATCC 35743 at dormant stage at 1.56 ug/ml measured after 12 days by nitrate reductase dye based two fold dilution method relative to control; assay type: functional; details: BCG str. ATCC 35743, 288 h, read-out: GI; method in brief: as §4
[23] = test system: Mycobacterium tuberculosis; experiment: Growth inhibition of Mycobacterium bovis BCG ATCC 35743 at active stage at 100 ug/ml measured after 8 days by nitrate reductase dye based two fold dilution method relative to control; assay type: functional; details: BCG str. ATCC 35743, 192 h, read-out: GI
[24] = test system: Mycobacterium tuberculosis; experiment: Growth inhibition of Mycobacterium bovis BCG ATCC 35743 at active stage at 25 ug/ml measured after 8 days by nitrate reductase dye based two fold dilution method relative to control; assay type: functional; details: BCG str. ATCC 35743, 192 h, read-out: GI; method in brief: as §4
[25] = test system: Mycobacterium tuberculosis; experiment: Growth inhibition of Mycobacterium bovis BCG ATCC 35743 at active stage at 6.25 ug/ml measured after 8 days by nitrate reductase dye based two fold dilution method relative to control; assay type: functional; details: BCG str. ATCC 35743, 192 h, read-out: GI; method in brief: as §4
[26] = test system: Mycobacterium tuberculosis; experiment: Growth inhibition of Mycobacterium bovis BCG ATCC 35743 at active stage at 3.13 ug/ml measured after 8 days by nitrate reductase dye based two fold dilution method relative to control; assay type: functional; details: BCG str. ATCC 35743, 192 h, read-out: GI; method in brief: as §4
[27] = test system: Mycobacterium tuberculosis; experiment: Growth inhibition of Mycobacterium bovis BCG ATCC 35743 at active stage at 0.78 ug/ml measured after 8 days by nitrate reductase dye based two fold dilution method relative to control; assay type: functional; details: BCG str. ATCC 35743, 192 h, read-out: GI; method in brief: as §4
Candida albicans = experiment: Antifungal activity against Candida albicans NCIM 3471 by standard agar method; assay type: functional; method in brief: as §1

| Structure (SMILES) | MIC [1] [µg/mL] | inhibition of growth at 3 µg/mL (Bacillus subtilis [2]) [%] | inhibition of growth at 10 µg/mL (Escherichia coli [3]) [%] | inhibition of growth at 3 µg/mL (Escherichia coli [4]) [%] | inhibition of growth at 10 µg/mL (Pseudomonas fluorescens [5]) [%] | inhibition of growth at 3 µg/mL (Pseudomonas fluorescens [6]) [%] | MIC (Staphylococcus aureus) [µg/mL] | MIC (Bacillus subtilis [7]) [µg/mL] | inhibition of growth at 100 µg/mL [8] [%] | inhibition of growth at 3.13 µg/mL [9] [%] | inhibition of growth at 50 µg/mL [10] [%] | inhibition of growth at 30 µg/mL [11] [%] | inhibition of growth at 10 µg/mL [12] [%] | IC50 [13] [µg/mL] | IC90 [13] [µg/mL] | IC50 [14] [µg/mL] | IC90 [14] [µg/mL] | MIC [15] [µg/mL] | inhibition at 48 h, 100 ug/ml [16] [%] | GI50 at 48 h [17] [µg/mL] | other results |
| --- | --- | --- | --- | --- | --- | --- | --- | --- | --- | --- | --- | --- | --- | --- | --- | --- | --- | --- | --- | --- | --- |
| Cc1cccc2cc(/C=C3\SC(=S)N(CC(=O)O)C3=O)c(Cl)nc12 | 175 (≈ 462 µM) | -3.67 | 3.38 | 8.28 | 21.3 | 11.2 | > 30 | > 30 | 98.5 | -10.2 | 102 | 70 | 31.6 | 10.3 (≈ 27.2 µM) | 19.9 (≈ 52.5 µM) | 21.2 (≈ 56 µM) | 27.3 (≈ 72.1 µM) | 150 (≈ 396 µM) | 32.3 | > 100 | selectivity ratio [18]: 5 |
| O=C1NC(=S)S/C1=C\c1cc2cc(Cl)ccc2nc1Cl | 100 (≈ 293 µM) | 62.8 | 109 | 106 | 101 | 95.6 | 2.55 (≈ 7.47 µM) | 9.33 (≈ 27.3 µM) | 92.7 | 81.1 | 86.4 | 99.2 | 99.6 | 2.2 (≈ 6.45 µM) | 6.3 (≈ 18.5 µM) | 1.9 (≈ 5.57 µM) | 3.8 (≈ 11.1 µM) | 100 (≈ 293 µM) | 28.7 | > 100 | inhibition of growth at 100 µg/mL [19]: 98.7%; inhibition of growth at 25 µg/mL [20]: 100%; inhibition of growth at 3.13 µg/mL [21]: 100%; inhibition of growth at 1.56 µg/mL [22]: 60.5%; inhibition of growth at 100 µg/mL [23]: 98.4%; inhibition of growth at 25 µg/mL [24]: 99.9%; inhibition of growth at 6.25 µg/mL [25]: 100%; inhibition of growth at 3.13 µg/mL [26]: 98.9%; inhibition of growth at 0.78 µg/mL [27]: 7.4%; MIC (Candida albicans): 100 µg/mL (≈ 293 µM); selectivity ratio [18]: 15.6 |
| COc1ccc2cc(/C=C3\SC(=S)NC3=O)c(Cl)nc2c1 | 50 (≈ 148 µM) | -4.12 | 39.4 | 26.4 | 43.5 | 0.629 | > 30 | > 30 | 96.4 | 8.88 | 104 | 10.1 | 27.9 | 10 (≈ 29.7 µM) | > 30 | 5.7 (≈ 16.9 µM) | 21.1 (≈ 62.6 µM) | 50 (≈ 148 µM) | 26.7 | > 100 | inhibition of growth at 100 µg/mL [19]: 99%; inhibition of growth at 25 µg/mL [20]: 99.8%; inhibition of growth at 3.13 µg/mL [21]: 81.6%; inhibition of growth at 1.56 µg/mL [22]: -29.2%; inhibition of growth at 100 µg/mL [23]: 98.9%; inhibition of growth at 25 µg/mL [24]: 98.4%; inhibition of growth at 6.25 µg/mL [25]: 96.6%; inhibition of growth at 3.13 µg/mL [26]: 91.5%; inhibition of growth at 0.78 µg/mL [27]: -60.1%; MIC (Candida albicans): 50 µg/mL (≈ 148 µM) |
